Screens as filed in PubChem.
M5 ag: CHRM5 agonism in calcium assay | activation, % at 3 µM | AID 624037 | 0.19% of 360,000 active | CHO-K1 hM5 cells, Fluo-8 calcium fluorescence; 0% DMSO wells, 100% maximal acetylcholine response;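 active = activation above the run's mean over test compounds plus 3 SD, cut at about 23% in these data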;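 note: signal is peak over basal fluorescence ratio across the kinetic read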
Target sequence (P08912 whole entry, looked up): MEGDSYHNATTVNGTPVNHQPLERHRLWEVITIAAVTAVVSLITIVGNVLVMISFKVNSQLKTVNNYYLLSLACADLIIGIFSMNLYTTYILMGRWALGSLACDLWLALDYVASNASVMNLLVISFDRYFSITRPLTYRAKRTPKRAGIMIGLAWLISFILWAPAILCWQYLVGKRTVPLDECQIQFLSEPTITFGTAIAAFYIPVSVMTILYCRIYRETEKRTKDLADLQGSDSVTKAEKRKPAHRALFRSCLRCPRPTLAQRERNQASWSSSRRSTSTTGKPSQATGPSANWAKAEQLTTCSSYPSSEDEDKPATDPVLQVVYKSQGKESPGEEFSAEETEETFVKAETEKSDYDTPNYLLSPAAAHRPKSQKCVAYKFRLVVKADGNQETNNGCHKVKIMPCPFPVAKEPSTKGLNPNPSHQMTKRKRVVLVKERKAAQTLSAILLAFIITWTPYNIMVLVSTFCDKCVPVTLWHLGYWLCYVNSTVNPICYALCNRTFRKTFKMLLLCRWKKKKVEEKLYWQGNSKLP
CHRM5 PAM: positive allosteric modulators of human muscarinic M5 receptor; P08912; CHO-K1 hM5, Fluo-8 calcium, ACh EC20 PAM; 0% = ACh EC20, 100% = ACh EC100; 0.3% of 360,000 active; AID 624038; activation, % at 3 µM;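 active = activation above the run cutoff, the mean activation of all test compounds plus 3 SD, cut at about 18% in these data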
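System: CHO-K1 cell line with stable human muscarinic M5 receptor expression | Also added: EC20 acetylcholine as agonist stimulus | Compound: One concentration, 3 µM final (nominal) | Timing: Fluo-8 loading 80 min at 37 °C plus 30 min room temperature | Measured by: Fluo-8 calcium dye fluorescence, kinetic read | Read-out basis: % activation, ACh-normalized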
M5 antag: antagonists of human muscarinic M5 receptor (CHRM5); P08912; CHO-hM5 cells, Fluo-8 calcium fluorescence, ACh EC80; inhibition, % at 3 µM; 0.59% of 360,000 active; AID 624040;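 active = inhibition above a per-plate cutoff, the mean of that plate's test compounds plus 3 SD, cut at about 27% in these data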;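 note: 0% = acetylcholine EC80 with DMSO and 100% = DMSO without agonist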
M4 antag: blocks acetylcholine activation of human M4 receptor. inhibition, % at 3 µM. AID 624125. CHO-hM4 cells, ACh EC80, Fluo-8 calcium fluorescence. 0.73% of 360,000 active. P08173;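 active = inhibition above its plate's cutoff, the mean inhibition of sample wells plus 3 SD, cut at about 27% in these data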;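 note: 0% = acetylcholine EC80 with DMSO and 100% = DMSO without agonist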
CHRM4 PAM: CHRM4 positive allosteric modulation. activation, % at 3 µM. 0.4% of 360,000 active. CHO-K1 hM4/Gqi5, Fluo-8 calcium fluorescence, ACh EC20; 0% = ACh EC20, 100% = maximal ACh;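 active = activation above its plate's cutoff, the mean activation of sample wells plus 3 SD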
M4 ag: agonists of human muscarinic M4 receptor (CHRM4) | P08173 | CHO-K1 hM4/Gqi5, Fluo-8 calcium fluorescence; vehicle 0%, full acetylcholine response 100% | activation, % at 3 µM | 0.14% of 360,000 active;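 active = activation above the run mean over all test wells plus 3 SD, cut at about 32% in these data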;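 note: peak over basal fluorescence ratio per well then scaled between controls; 0% = DMSO wells and 100% = acetylcholine at EC100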
The depositor's hits bear a star. Hits are enriched below; roughly 1.8% of the tested compounds scored in any of these assays.

SMILES	M5 ag	CHRM5 PAM	M5 antag	M4 antag	CHRM4 PAM	M4 ag
CCOC(=O)N1CCN(C(=O)CCNS(=O)(=O)c2ccc(C)c(C)c2)CC1	-4	-3	4	-27	4	1
COCCNC(=O)CN(C(=O)c1ccc(N2CCCC2)nc1)c1ccc(F)c(Cl)c1	7	22*	-10	-7	6	0
O=C(CCN1CCCCCC1)c1ccccc1	0	7	-9	0	-1	0
COC(=O)c1cccc(NC(=O)Nc2ccc(Cl)c(Cl)c2)c1	12	-26	32*	12	-8	27
O=C(CN1C(=O)NC2(CCc3ccccc32)C1=O)NCc1cccc(C(F)(F)F)c1 (stereo unspecified)	5	6	-4	0	10	7
O=C1CCN(S(=O)(=O)c2ccccc2)CCN1CCOCc1cccc(F)c1	-4	1	3	-4	12	3
O=C(Nc1ccc(F)cc1)c1cc(S(=O)(=O)Nc2ccc(F)cc2)cs1	3	-23	32*	8	-12	10
O=C(Nc1ccccc1)Nc1ccc2c(c1)CCC2	0	-10	22	2	-11	11
O=C(NC1CCCC1)C1C(c2ccc(C(F)(F)F)cc2)=Nc2ccccc2N1C(=O)c1cccc(C(F)(F)F)c1 (stereo unspecified)	-1	-12	9	35*	-7	0
CC12CCC(=O)C=C1CCC1C2C(O)CC2(C)C(c3csc(N)n3)CCC12 (stereo unspecified)	-1	-12	13	5	-9	12
O=C1OC(c2ccccc2)(N(Nc2ccccc2)c2ccccc2)c2ccccc21 (stereo unspecified)	-2	-7	9	-12	-1	2
COc1ccc(C2NCCc3c2[nH]c2ccccc32)cc1COc1ccc(F)cc1 (stereo unspecified)	7	3	12	37*	-4	28
O=C(Nc1cccc([N+](=O)[O-])c1)NC1CCCCCCC1	8	-16	29*	6	-13	15
O=C(CCCn1c(=O)[nH]c2ccsc2c1=O)N1CCCCC1	-6	26*	2	-3	9	0
COc1ccc(NC(=O)Nc2ccc([N+](=O)[O-])cc2)cn1	8	-13	34*	0	-9	22
CCN(C1CCS(=O)(=O)C1)S(=O)(=O)c1ccc(OC)c(OC)c1 (stereo unspecified)	2	0	6	-8	23*	1
Cc1cccc(N2C(S)=C(C#N)C(=O)NC23CCCCC3)c1	0	3	-7	-13	10	1
COc1ccc(CCN2C(=O)C(Oc3ccccc3C)C2c2ccc3c(c2)OCO3)cc1 (stereo unspecified)	1	3	13	-1	-11	5
N#Cc1cc(C(=O)c2ccccc2O)cn(-c2nccs2)c1=O	68*	-21	28*	36*	-16	71*
Cc1cc(C)c2c(N)c(C(=O)Nc3ccc(F)cc3)sc2n1	-4	-4	6	4	27*	7
CC(O)c1nc2ccccc2n1C/C=C/c1ccccc1 (stereo unspecified)	0	1	-5	10	1	1
CCOc1ccccc1NC(=O)COC(=O)Cc1cccs1	-2	6	-13	100*	-15	-3
O=C(Nc1ccccc1)c1ccc(Br)c(S(=O)(=O)Nc2ccccn2)c1	0	-4	0	-3	-1	1
CCN(CC(=O)Nc1c(F)cccc1F)C(=O)CCC(=O)c1ccc(C)cc1	2	-8	8	4	-2	1
CCS(=O)(=O)N1CCN(c2ncnc3sc(C)c(C)c23)CC1	0	9	6	-9	21*	8
SMILES	M5 ag	CHRM5 PAM	M5 antag	M4 antag	CHRM4 PAM	M4 ag
CC1(C)O[C@@H]2[C@H](O1)[C@@H](COS(=O)(=O)O)O[C@H]2n1cc(Br)c(=O)[nH]c1=O	5	9	-8	-2	25*	3
CC(C)c1ccc(NC(=O)CSc2nc(=O)[nH]c3c2CCCC3)cc1	45*	3	-5	-8	28*	1
Cc1cccc(OC(=O)C2C(c3ccccc3)C(C(=O)O)C2c2ccccc2)c1 (stereo unspecified)	2	-5	-2	21	31*	2
Cc1cccc(N2CCN(C(=S)NCCc3ccccc3)CC2)c1C	1	-4	6	6	-5	1
CCOC(=O)C1CCCN(c2cc(=O)n(Cc3ccc(F)cc3)c(=O)[nH]2)C1 (stereo unspecified)	24*	-3	-6	4	0	4
CCOC(=O)[C@]12CCC=C1N(Cc1ccccc1)C(=O)[C@H](CC(=O)NCCC(C)C)C2	1	1	-9	5	9	0
C#CC[N+](C)(C)CCCCCCCCCC	-9	-12	-4	6	-11	0
C=Cc1cccc(NC(=O)COc2ccccc2)c1	-3	18*	10	0	18	0
CCCCc1c(Cc2ccccc2)ncn1CCc1ccccc1OC	-1	-22	21	11	-11	9
COc1cc(NC(C)CCCN)c2ncccc2c1Oc1ccccc1 (stereo unspecified)	0	25*	22	8	2	1
COc1ccc(/C=C2\SC(=O)NC2=S)cc1OC	11	-18	12	20	-28	33*
CCC(=O)N1CCc2cc(Br)cc(S(=O)(=O)NCC3CCCO3)c21 (stereo unspecified)	0	-8	4	-7	2	1
CCCCn1c(=NC(=O)c2ccco2)c(C(=O)OCC)cc2c(=O)n3cccc(C)c3nc21	3	22*	-12	-11	8	5
CC(NC(=O)/C=C/c1ccc(Br)cc1)c1ccc(Cl)cc1 (stereo unspecified)	-1	-2	6	-5	-3	0
O=C(CN1CCN(CCOCCO)CC1)N1c2ccccc2Sc2ccc(Cl)cc21	-14	-33	2	34*	-16	1
